Each block holds one molecule with its values, some of them ahead of it. The source made the active and inactive calls. The rule behind the calls is not given here.
What was measured:
Type in all cases: cell-based
[1] = (§1) Negative allosteric modulation of GluN1a/GluN2A receptor (unknown origin) expressed in Xenopus laevis oocytes assessed as inhibition of (S)-glutamate/glycine-induced channel current at 500 nM at -70 mV holding potential by two electrode voltage clamp based electrophysiology assay relative to control TCN-201; settings: Homo sapiens
Method in brief: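 The screen ran on GluN1a/GluN2A oocytes (0.8 ng of each rat cRNA) by room-temperature TEVC in Mg2+-free Ba2+-Ringer, pH 7.4, with (S)-glutamate/glycine activation. Compounds were at 500 nM. Inhibition was normalized to that of the reference antagonist at 500 nM, tested in the same series of experiments. n is the number of independent oocytes.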

[2] = as §1, with “200” for “500”, “potential in presence of 1 to 30 uM glycine” for “potential”, “assay” for “assay relative to control TCN-201”; settings: Homo sapiens
Method in brief: (§2)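 Oocytes co-injected with 0.8 ng each of rat GluN1a and GluN2A cRNA were recorded by TEVC at room temperature in Mg2+-free Ba2+-Ringer, pH 7.4. Compound was fixed at 200 nM. Currents were evoked by (S)-glutamate with glycine at 1, 3, 10 and 30. There were 3 oocytes per glycine level. Mean inhibition was fitted linearly (y = a + b*x) to give intercept and slope.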

[3] = as §1, with “200” for “500”, “potential in presence of 1 to 10 uM glycine” for “potential”, “assay” for “assay relative to control TCN-201”; settings: Homo sapiens; method in brief: as §2
[4] = Negative allosteric modulation of GluN1a/GluN2B receptor (unknown origin) expressed in Xenopus laevis oocytes assessed as inhibition of (S)-glutamate/glycine-induced channel current at 10 uM at -70 mV holding potential by two electrode voltage clamp based electrophysiology assay; settings: Homo sapiens
Method in brief: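 For selectivity, oocytes received 0.8 ng GluN1a plus 0.8 ng GluN2B rat cRNA. TEVC was at room temperature in Mg2+-free Ba2+-Ringer, pH 7.4, with (S)-glutamate/glycine stimulation. Compounds were at 10 µM, giving 0.1% DMSO in the test solution. There were 4–5 oocytes per compound.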

[5] = (§3) Negative allosteric modulation of GluN1a/GluN2A receptor (unknown origin) expressed in Xenopus laevis oocytes assessed as inhibition of (S)-glutamate/glycine-induced channel current at -70 mV holding potential in presence of 10 uM glycine by two electrode voltage clamp based electrophysiology assay; settings: Homo sapiens
Method in brief: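 Rat wild-type GluN1a and GluN2A cRNA (0.8 ng each) injected into defolliculated oocytes. TEVC at room temperature in Mg2+-free Ba2+-Ringer (10 mM HEPES, 90 mM NaCl, 1 mM KCl, 1.5 mM BaCl2, pH 7.4). Compound was diluted from DMSO stock into (S)-glutamate/glycine agonist solution over a 1 nM–10 range. There were 5 oocytes per concentration. The logistic fit had minimal and maximal inhibition fixed at 0% and 100%.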

Homo sapiens [6] = species on record: Homo sapiens; experiment: as §3, with “current at 200 nM at -70 mV” for “current at -70 mV”, “presence of 1 to 3 uM glycine” for “presence of 10 uM glycine”; method in brief: as §2
Homo sapiens [7] = species on record: Homo sapiens; experiment: as §3, with “current at 200 nM at -70 mV” for “current at -70 mV”, “presence of 30 uM glycine” for “presence of 10 uM glycine”; method in brief: as §2
[8] = Negative allosteric modulation of GluN1a/GluN2A receptor (unknown origin) expressed in Xenopus laevis oocytes assessed as inhibition of (S)-glutamate/glycine-induced channel current at -70 mV holding potential in presence of 3 uM glycine by two electrode voltage clamp based electrophysiology assay; settings: Homo sapiens

Compound: O=C(O)CCC(=O)NNC(=O)c1ccc(CNS(=O)(=O)c2ccc(F)c(Cl)c2)cc1
Ratio [1]: 0.3

Compound: O=C(NNC(=O)c1cccs1)c1ccc(CNS(=O)(=O)c2ccc(F)c(Cl)c2)cc1
inhibition [2]: Active | inhibition [3]: Active | inhibition [4]: inactive | Ratio [1]: 1.35 | IC50 [5]: 198 nM

Compound: O=C(NNC(=O)c1ccc(CNS(=O)(=O)c2cccc(Br)c2)cc1)c1ccccc1
IC50 [5]: 204 nM

Compound: O=C(NNC(=O)c1cccs1)c1ccc(CNS(=O)(=O)c2cccc(Br)c2)cc1
inhibition [2]: Active | inhibition [3]: Active | inhibition [4]: inactive | IC50 [5]: 222 nM

Compound: O=C(NNC(=O)c1ccc[nH]1)c1ccc(CNS(=O)(=O)c2ccc(F)c(Cl)c2)cc1
Ratio [1]: 1.2

Compound: O=C(NNC(=O)c1ccc2ccccc2c1)c1ccc(CNS(=O)(=O)c2ccc(F)c(Cl)c2)cc1
Ratio [1]: 0.44

Compound: CC(C(O)c1ccc(O)cc1)N1CCC(Cc2ccccc2)CC1 (configuration not stated)
inhibition [4]: inactive

Compound: O=S(=O)(NCc1ccc(-c2nnc(-c3ccccc3)o2)cc1)c1ccc(F)c(Cl)c1
Ratio [1]: 0.31

Compound: O=C(NNC(=O)N1CCOCC1)c1ccc(CNS(=O)(=O)c2ccc(F)c(Cl)c2)cc1
Ratio [1]: 0.52

Compound: Cc1ncc(CNC(=O)c2cnc(CNS(=O)(=O)c3ccc(F)c(F)c3)c(C)n2)s1
inhibition [2]: Active | IC50 [8]: 198 nM | inhibition (Homo sapiens [7]): Active | inhibition [3]: Active

Compound: O=C(NNC(=O)c1ccncn1)c1ccc(CNS(=O)(=O)c2ccc(F)c(Cl)c2)cc1
Ratio [1]: 0.92

Second part, the molecule after the results:

Ratio [1]: 0.73
Compound: O=C(NNCc1ccccc1)c1ccc(CNS(=O)(=O)c2ccc(F)c(Cl)c2)cc1

inhibition (Homo sapiens [6]): inactive | inhibition (Homo sapiens [7]): Active | inhibition [3]: Active | inhibition [4]: inactive | IC50 [5]: 512 nM
Compound: O=C(NNC(=O)c1ccc(CNS(=O)(=O)c2ccc(F)c(Cl)c2)cc1)c1ccccc1

Ratio [1]: 1.1
Compound: O=C(NNC(=O)c1ccco1)c1ccc(CNS(=O)(=O)c2ccc(F)c(Cl)c2)cc1

Ratio [1]: 0.64
Compound: O=C(Cc1ccccc1)NNC(=O)c1ccc(CNS(=O)(=O)c2ccc(F)c(Cl)c2)cc1

inhibition [2]: Active | inhibition [3]: Active | inhibition [4]: inactive | Ratio [1]: 1.33 | IC50 [5]: 216 nM
Compound: O=C(NNC(=O)c1c[nH]c2ccccc12)c1ccc(CNS(=O)(=O)c2ccc(F)c(Cl)c2)cc1

Ratio [1]: 1.28
Compound: O=C(NNC(=O)c1cc2ccccc2[nH]1)c1ccc(CNS(=O)(=O)c2ccc(F)c(Cl)c2)cc1

Ratio [1]: 0.58
Compound: O=C(NNC(=O)c1cc2ccccc2s1)c1ccc(CNS(=O)(=O)c2ccc(F)c(Cl)c2)cc1

Ratio [1]: 0.58
Compound: O=C(NNS(=O)(=O)c1ccccc1)c1ccc(CNS(=O)(=O)c2ccc(F)c(Cl)c2)cc1

— ChEMBL document CHEMBL4265927, “Systematic variation of the benzoylhydrazine moiety of the GluN2A selective NMDA receptor antagonist TCN-201” (Eur J Med Chem, 2018)
